A short description of series [1]: Population pharmacokinetics of teriparatide after subcutaneous injection. Format: in vivo, postmenopausal women with osteoporosis. The method in brief:
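Serum drug levels measured in a 360-patient subset at months 1, 3, 6, 12 and 18, one sample per visit within a 0–30 min, 30 min–1 h, 1–2 h, 2–3 h or 3–4 h postdose window. Serum stored at -70°C; two-site immunoradiometric assay using bead-bound capture and 125I-labelled detection antibodies to PTH 1–34. Standard curve 9.8–20,000 pg/ml; quantifiable range 50–2,000 pg/ml; accuracy and precision ±20%.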

Series [2] deals with serum calcium. The experiment in a line: Serum calcium pharmacodynamic response to teriparatide. The format is in vivo, postmenopausal women with osteoporosis. Particulars: for predose serum calcium, mean ± SE: samples 16–24 h postdose. In a few lines: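 Unadjusted total serum calcium measured in all patients at baseline and 4–6 h postdose at months 1, 3, 6, 12, 18 and 24, at three laboratories using identical, cross-calibrated methods. Samples falling 16–24 h postdose served as predose values.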

The nature of series [3]: Adverse events commonly associated with hypercalcemia, Fracture Prevention Trial. Format: in vivo, postmenopausal women with osteoporosis. As to conditions: teriparatide 20 μg/day; overall cohort (n = 541). In a few lines: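 Events typical of hypercalcemia were collected throughout the trial in women randomized to once-daily subcutaneous teriparatide or placebo. They were tabulated for the whole teriparatide cohort and for the subset whose 4–6 h postdose serum calcium exceeded 10.6 mg/dl.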

The conditions of series [4]: cited from earlier work.
In series [5] the test system is serum calcium. Particulars: rats; subcutaneous injections every hour for six injections; cited from earlier work.
For series [6] the following is noted: cited from earlier work. This is another data set of the same source.
The conditions of series [7]: cited from earlier work. The source holds these as a separate data set.
The mark [8] stands for this setting: comparing 10th and 90th percentiles of body weight (51–80 kg), population PK.
The mark [9] stands for this setting: female, human, serum, sc, 20 ug.
Where [10] appears, read: daily injections of teriparatide 20 µg.
The mark [11] stands for this setting: indirect-response PK–PD model, teriparatide 20 μg sc, 360 patients.

Consider three molecules from article PMC2978887 (Calcified Tissue International, 2010).

Where two headings read alike, the source gives them in different places.

Broadly, the CL/F is clearance divided by bioavailability, as obtained after extravascular dosing. A word on the Tmax: it is the time at which the peak concentration occurs. As a reminder, the bioavailability is dose-corrected exposure relative to a reference, in per cent. As to `CC[C@H](C)[C@H](NC(=O)[C@H](CCC(=O)O)NC(=O)[C@H](CO)NC(=O)[C@@H](NC(=O)[C@@H](N)CO)C(C)C)C(=O)N[C@@H](CCC(N)=O)C(=O)N[C@@H](CC(C)C)C(=O)N[C@@H](CCSC)C(=O)N[C@@H](Cc1cnc[nH]1)C(=O)N[C@@H](CC(N)=O)C(=O)N[C@@H](CC(C)C)C(=O)NCC(=O)N[C@@H](CCCCN)C(=O)N[C@@H](Cc1cnc[nH]1)C(=O)N[C@@H](CC(C)C)C(=O)N[C@@H](CC(N)=O)C(=O)N[C@@H](CO)C(=O)N[C@@H](CCSC)C(=O)N[C@@H](CCC(=O)O)C(=O)N[C@@H](CCCN=C(N)N)C(=O)N[C@H](C(=O)N[C@@H](CCC(=O)O)C(=O)N[C@@H](Cc1c[nH]c2ccccc12)C(=O)N[C@@H](CC(C)C)C(=O)N[C@@H](CCCN=C(N)N)C(=O)N[C@@H](CCCCN)C(=O)N[C@@H](CCCCN)C(=O)N[C@@H](CC(C)C)C(=O)N[C@@H](CCC(N)=O)C(=O)N[C@@H](CC(=O)O)C(=O)N[C@H](C(=O)N[C@@H](Cc1cnc[nH]1)C(=O)N[C@@H](CC(N)=O)C(=O)N[C@@H](Cc1ccccc1)C(=O)O)C(C)C)C(C)C` [teriparatide, recombinant human parathyroid hormone (rhPTH[1–34])], the “total duration of exposure to the peptide” value in series [1] (20 μg sc once daily) was “approximately 4 h”. Moreover, the “duration of exposure above basal endogenous PTH concentrations (28 pg/ml)” value in series [1] (20 μg sc, molar basis, concentration–time profile extrapolated to infinite time) is given as “about 4 h”. Moreover, in series [1] (setting [8]), the “prolongation in Tmax in heavier patients” value was 2.3 min and the “reduction in Cmax in heavier patients” value stood at 26%. In series [1] (setting [9]), the CL/F is around 1030 mL/min, the Tmax is around 30 min and the level at 3 h was below 0.05 ng/mL. For the same molecule, in series [1] (population PK covariate estimate, 20 μg sc), the “slower rate of absorption, thigh vs abdominal wall injection” value is on record as 21%. The “half-life based upon Ka (ln 2/Ka)” value in series [1] (population PK model, 20 μg sc) was 1.1 h. The “predose serum calcium, mean ± SE” value in series [2] (1 month, teriparatide 20 μg) was found to be 9.19 ± 0.03 mg/dL. Moreover, the “predose serum calcium, mean ± SE” value in series [2] (3 months, teriparatide 20 μg) came to 9.12 ± 0.08 mg/dL. The “predose serum calcium, mean ± SE” value in series [2] (6 months, teriparatide 20 μg) turned out to be 9.29 ± 0.03 mg/dL. Also, the “predose serum calcium, mean ± SE” value in series [2] (12 months, teriparatide 20 μg) was found to be 9.40 ± 0.03 mg/dL. For the same molecule, the “predose serum calcium, mean ± SE” value in series [2] (18 months, teriparatide 20 μg) was found to be 9.30 ± 0.08 mg/dL. The “predose serum calcium, mean ± SE” value in series [2] (24 months, teriparatide 20 μg) amounted to 9.26 ± 0.05 mg/dL. In series [2] (setting [10]), the “time after dosing at which serum calcium begins to increase” value was “approximately 2 h” and the “time of maximum serum calcium concentration/effect after dosing” value is 4.25 h. For the same molecule, the “Emax, maximum calcemic response” value in series [2] (indirect-response PK–PD model, 62% CV) is 19.5%. Also, the “EC50, teriparatide concentration required to produce 50% of the maximum calcium effect” value in series [2] (indirect-response PK–PD model, serum teriparatide) is 0.054 ng/mL. In series [2] (setting [11]), the “Kin, zero-order production rate for change in serum calcium” value is listed as 1.1 mg/(dl · hour) and the “Kout, first-order dissipation rate for calcium response” value amounted to 0.12 h⁻¹. Also, the “patients with a predose serum calcium >11.0 mg/dl” value in series [2] (teriparatide 20 μg) is given as “no”. The “patients with serum calcium above the upper limit of normal (10.6 mg/dl) 4–6 h after dosing” value in series [2] (teriparatide 20 µg group, fifty patients, placebo 1.1%) is 9.4%. Besides, in series [2] (teriparatide 20 µg sc daily), the “time after dosing at which serum calcium begins to decline” value is recorded as “approximately 6 h” and the “time after each dose by which serum calcium returned to predose levels” value was in the range of 16 to 24 h. Besides, the persistent hypercalcemia entry in series [2] (teriparatide 20 μg sc daily, median 21 months' treatment) is “not observed”. In addition, the “patients with a predose serum calcium value >10.6 mg/dl” value in series [2] (teriparatide 20 μg, 1/223 patients) is 0.4%. Besides, in series [3], the Abdominal pain was 48 (8.9%) n (%), the Anorexia is on record as 8 (1.5%) n (%), the Arrhythmias is given as 9 (1.7%) n (%) and the Constipation is recorded as 32 (5.9%) n (%). In series [3], the Depression is on record as 21 (3.9%) n (%), the Headache is 44 (8.1%) n (%), the Hypertension is recorded as 41 (7.6%) n (%) and the Nausea is reported as 51 (9.4%) n (%). For the same molecule, in series [3], the Pancreatitis is given as 1 (0.2%) n (%), the Peptic ulcer/gastritis is listed as 8 (1.5%) n (%) and the Vomiting is on record as 19 (3.5%) n (%). In addition, in series [4], the bioavailability is on record as 95%, the half-life following injection was 60 min and the “time to peak concentration following injection” value is given as 30 min. Also, in series [4] (intravenous), the “true elimination half-life following intravenous administration” value was 5 min. Also, the “sustained elevated serum calcium concentrations” value in series [5] is recorded as “sustained elevated serum calcium concentrations occurred”.

Turning to parathyroid hormone [PTH], the “half-life (clearance of the endogenous hormone)” value in series [6] is given as below 2 min.

With “rhPTH(1–84): full human recombinant PTH, available for treatment of osteoporosis in some countries at a daily dose of 100 μg”, the bioavailability in series [7] is 55%. In addition, the apparent terminal half-life in series [7] (sc) is 90 to 150 min. For the same molecule, the “time of first peak of serum concentration–time profile after dosing” value in series [7] (single-dose sc, dose range 0.02–5.0 μg/kg) was 5 to 10 min.
